From ChEMBL document CHEMBL6134796, “Development and Evaluation of Indole-Based Phospholipase D Inhibitors for Lung Cancer Immunotherapy” (J Med Chem, 2025) come the findings set out here.

The test system of one series is Mus musculus. Put plainly: In vivo inhibition of KRAS activation in male C57BL/6 mouse allografted with mouse Lewis lung carcinoma cell line assessed as decrease in ERK phosphorylation at 10 mg/kg, po. Type of series: functional, organism-based.
Series [1] addresses T1, Phospholipase D1 (Mus musculus) (UniProt Q9Z280).
T1 sequence (whole entry): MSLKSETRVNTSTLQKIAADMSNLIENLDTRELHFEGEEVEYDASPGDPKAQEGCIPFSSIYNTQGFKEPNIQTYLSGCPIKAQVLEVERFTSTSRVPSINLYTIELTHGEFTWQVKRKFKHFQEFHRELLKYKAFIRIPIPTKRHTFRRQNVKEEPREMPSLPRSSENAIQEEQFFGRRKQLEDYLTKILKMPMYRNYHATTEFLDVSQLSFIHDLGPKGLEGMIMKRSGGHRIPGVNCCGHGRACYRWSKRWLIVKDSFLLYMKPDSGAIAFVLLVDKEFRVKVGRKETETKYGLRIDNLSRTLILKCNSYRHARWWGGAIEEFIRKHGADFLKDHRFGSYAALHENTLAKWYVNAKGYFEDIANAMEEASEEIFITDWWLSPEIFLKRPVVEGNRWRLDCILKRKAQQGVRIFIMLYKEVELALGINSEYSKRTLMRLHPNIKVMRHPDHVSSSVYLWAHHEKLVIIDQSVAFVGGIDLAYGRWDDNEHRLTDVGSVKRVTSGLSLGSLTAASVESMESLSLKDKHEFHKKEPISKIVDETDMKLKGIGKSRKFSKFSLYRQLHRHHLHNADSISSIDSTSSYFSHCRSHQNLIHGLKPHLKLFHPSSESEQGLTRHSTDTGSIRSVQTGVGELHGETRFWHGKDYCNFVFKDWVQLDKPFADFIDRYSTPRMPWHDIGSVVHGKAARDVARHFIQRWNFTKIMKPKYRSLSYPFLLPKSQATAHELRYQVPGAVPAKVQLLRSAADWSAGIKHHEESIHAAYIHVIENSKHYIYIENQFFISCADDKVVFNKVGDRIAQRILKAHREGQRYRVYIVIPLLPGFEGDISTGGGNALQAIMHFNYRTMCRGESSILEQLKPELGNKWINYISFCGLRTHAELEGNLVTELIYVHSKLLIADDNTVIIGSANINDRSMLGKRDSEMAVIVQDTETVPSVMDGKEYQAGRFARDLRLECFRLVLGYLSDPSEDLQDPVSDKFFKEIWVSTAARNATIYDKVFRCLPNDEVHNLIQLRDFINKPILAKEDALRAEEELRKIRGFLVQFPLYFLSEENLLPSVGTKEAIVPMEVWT
Put plainly: In vivo inhibition of PLD1 in male C57BL/6 mouse allografted with mouse Lewis lung carcinoma cell line assessed as reduction in CD24 expression at 10 mg/kg, po by immunofluorescence analysis. The format is functional, organism-based.

The subject of another series is A549 (human). Put plainly: Cytotoxicity against human A549 cells assessed as decrease in cell growth by WST-1 assay. The settings on record: time 2-48 hrs. (In general: Tetrazolium dyes change colour on reduction, which living cells bring about.)
Series [2] addresses Phospholipase D2 (Homo sapiens) (UniProt O14939). Put plainly: Inhibition of PLD2 (unknown origin) overexpressed in human A549 cells. The format is cell-based. The method, boiled down:
(§1)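 A549 cells transfected with wild-type PLD1, PLD1 mutants (L425A, F614A, F789A) or PLD2, then compound-treated. PLD activity measured as [3H]phosphatidylbutanol formed in the presence of 1-butanol after [3H]myristic acid labeling, expressed as % of total lipid cpm. At least three independent experiments.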

Series [3] has as its target T1, Phospholipase D1 (Mus musculus). Put plainly: In vivo inhibition of PLD1 in male C57BL/6 mouse allografted with mouse Lewis lung carcinoma cell line assessed as increase in IL-17+ th17 cell population at 10 mg/kg, po by immunofluorescence analysis. The format is functional, organism-based. The method, boiled down: (§2)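 Same LLC syngeneic C57BL/6 model, 10 mg/kg PO every other day for 3 weeks. Tumor tissues were stained by immunofluorescence for CD80+ and CD163+ cells, CD8+ T cells, and CD4+/IL-17+ and Treg populations. Nuclei were counterstained with 1 μM Hoechst 33342 and imaged by confocal microscopy.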

Series [4] shares this target. Put plainly: In vivo inhibition of PLD1 in male C57BL/6 mouse allografted with mouse Lewis lung carcinoma cell line assessed as decrease in CD163+ anti-inflammatory M2 macrophage population at 10 mg/kg, po by immunofluorescence analysis. The format is functional, organism-based. The method, boiled down:
as §2

The subject of another series is HCC44. Put plainly: Cytotoxicity against human HCC44 cells assessed as inhibition of cell growth incubated for 48 hrs by WST-1 assay. Type of series: functional, cell-based. The following applies: HCC44, 48 h. The method, boiled down:
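WST-1 viability assay. Cells seeded at 5 × 10^3 per well and incubated 24 h at 37 °C, then exposed to drug for 48 h. Absorbance read at 450 nm, in triplicate. IC50 taken as the concentration giving 50% growth inhibition versus control.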

Series [5] is described as follows: Toxicity in male C57BL/6 mouse assessed as effect on body weight at 10 mg/kg, po measured every other day for 3 weeks. The following applies: in vivo, 504 h. Type of series: organism-based.
The nature of series [6]: Metabolic stability in human plasma assessed as parent compound remaining at 10 uM measured after 30 mins. The format is ADME, cell-free. The following applies: read-out: Stability. The method, boiled down: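 Citrated human plasma spiked to final 10 μM, incubated at 37 °C for 0, 30 and 120 min; quenched with acetonitrile containing internal standard, vortexed, centrifuged at 4 °C; parent remaining quantified by LC-MS/MS in MRM mode on C18 column, formic acid water/acetonitrile gradient.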

Series [7] is described as follows: Metabolic stability in human liver microsomes assessed as parent compound remaining at 1 uM preincubated for 5 mins followed by NADPH regenerating system addition and measured after 30 mins by LC-MS/MS analysis. Type of series: ADME, Microsome. The settings on record: time 35 min, read-out: Stability. The method, boiled down: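 Human liver microsomes 0.5 mg/mL in 0.1 M phosphate buffer pH 7.4, compound 1 μM, preincubated 5 min at 37 °C; NADPH regenerating system added, 30 min at 37 °C; quenched with acetonitrile containing chlorpropamide internal standard, centrifuged; parent remaining by LC-MS/MS, MRM mode, C18 column with formic acid/acetonitrile gradient.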

Series [8] has as its system A549. Put plainly: Cytotoxicity against human A549 cells assessed as inhibition of cell growth incubated for 48 hrs by WST-1 assay. Type of series: functional, cell-based. The settings on record: A549, 48 h.
The subject of series [9] is Lewis lung carcinoma cell line. Put plainly: Antitumor activity against mouse Lewis lung carcinoma cell line allografted in […] male C57BL/6 mouse model assessed as increase in cell apoptosis at 10 mg/kg, po measured every other day for 3 weeks. The format is functional, organism-based.
In series [10] the test system is A549. Put plainly: Inhibition of PLD1 F614A mutant (unknown origin) overexpressed in human A549 cells. Type of series: cell-based. In a few lines:
as §1

Series [11] addresses T1, Phospholipase D1 (Mus musculus). Put plainly: In vivo inhibition of PLD1 in male C57BL/6 mouse allografted with mouse Lewis lung carcinoma cell line assessed as increase in CD4+ cell population at 10 mg/kg, po by immunofluorescence analysis. The format is functional, organism-based. In a few lines:
as §2

For series [12], the system named is A549. Put plainly: Induction of apoptosis in human A549 cells increase in caspase-3 level. Type of series: functional, cell-based. In a few lines:
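Cells plated at about 40% density and treated at 10 μM for 48 h, with Ac-DEVD-CHO as the caspase-3 inhibitor control. Incubated with 1 μM NucView 488 caspase-3 substrate in PBS for 30 min at room temperature. Stained with 1 μM Hoechst 33342 and fluorescence quantified on a plate reader.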

Active and inactive are the calls of the source. The rule behind the calls is not given here.

Phospholipase D2 (Homo sapiens), sequence (O14939 whole entry): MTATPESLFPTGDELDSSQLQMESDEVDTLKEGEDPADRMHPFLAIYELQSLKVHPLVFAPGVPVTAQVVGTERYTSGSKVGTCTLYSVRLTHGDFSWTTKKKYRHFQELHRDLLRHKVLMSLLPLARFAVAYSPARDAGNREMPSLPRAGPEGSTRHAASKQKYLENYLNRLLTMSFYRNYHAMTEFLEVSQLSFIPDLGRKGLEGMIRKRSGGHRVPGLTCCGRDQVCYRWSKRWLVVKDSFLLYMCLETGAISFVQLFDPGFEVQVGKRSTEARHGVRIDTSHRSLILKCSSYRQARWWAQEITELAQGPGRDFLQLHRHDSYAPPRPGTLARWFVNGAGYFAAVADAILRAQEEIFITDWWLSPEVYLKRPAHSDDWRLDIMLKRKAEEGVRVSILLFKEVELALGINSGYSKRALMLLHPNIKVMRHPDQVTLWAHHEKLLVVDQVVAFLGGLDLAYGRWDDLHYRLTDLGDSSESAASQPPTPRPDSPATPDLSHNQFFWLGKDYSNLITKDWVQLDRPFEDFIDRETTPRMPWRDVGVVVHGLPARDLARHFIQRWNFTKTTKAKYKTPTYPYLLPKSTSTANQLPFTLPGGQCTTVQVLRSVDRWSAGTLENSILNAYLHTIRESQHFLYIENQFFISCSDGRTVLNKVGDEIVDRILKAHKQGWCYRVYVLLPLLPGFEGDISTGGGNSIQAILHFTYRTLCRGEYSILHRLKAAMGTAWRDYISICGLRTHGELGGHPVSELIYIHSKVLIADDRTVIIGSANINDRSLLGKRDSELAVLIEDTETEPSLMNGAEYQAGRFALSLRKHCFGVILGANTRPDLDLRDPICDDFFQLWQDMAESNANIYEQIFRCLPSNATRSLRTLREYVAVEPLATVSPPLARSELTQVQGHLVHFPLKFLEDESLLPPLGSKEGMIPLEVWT

For orientation: IC50 means the concentration needed to halve the response being measured. For the compound `O=C(CCc1c[nH]c2ccccc12)Nc1cc(C(F)(F)F)cc(C(F)(F)F)c1`, the inhibition entry (in the series on Mus musculus; in series [1]; in series [3]; in [4]; in [11]) was “Active” throughout. The Activity result was “Time-dependent-effect” in the series on A549 (human) and “Non-toxic” in series [5]. Further, the inhibition entry (in series [2]; in the series with A549 [10]) was “inactive” each time. In addition, the values for the IC50 in the series on HCC44 and in the series on A549 [8] were 22.3 µM and 18 µM, respectively. The remaining at 0.5 h, 10 µM in series [6] came out at 97.4%. The remaining at 0.5 h, 1 µM in series [7] amounted to 57.3%. The result (in series [9]; with A549 [12]) was Active.
